The values that follow come from ChEMBL document CHEMBL1125259, “Lipophilic glycosyl phosphotriester derivatives of AZT: synthesis, NMR transmembrane transport study, and antiviral activity” (1991).

The structures appear in SMILES notation.

The target of test [1] is Human immunodeficiency virus type 1 reverse transcriptase (Human immunodeficiency virus 1) (UniProt Q72547). Kind of test: Compound ability to inhibit the production of HIV reverse transcriptase (RT) in culture supernatant of CEM-CL13 on at 7 days at a concentration 0.2 uM. Type of test: functional. Summed up:
(§1)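 CEM-C113 cells in RPMI 1640 with 5% heat-inactivated FCS and polybrene (2 µg/mL) were plated at 1×10^5 cells/mL with compound in PBS, in triplicate, and infected with HIV-1 LAV-Bru. From day 7, every 3–4 days, fresh medium with or without drug was added and 50 µL supernatant was taken for RT microassay. The RT microassay used poly(rA)-oligo(dT) and (methyl-³H)dTTP for 1 h at 37 °C, with TCA precipitation, read as cpm/50 µL.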

For test [2] the target is unchanged. Put plainly: Percent inhibition measured as the production of HIV reverse transcriptase (RT) in culture supernatant of monocytic U937 on at 7 days at a concentration 1 uM. Type of test: functional. Summed up: (§2)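 U937 cells in RPMI 1640 with 5% heat-inactivated FCS, penicillin, streptomycin and polybrene (2 μg/mL), 37 °C, 5% CO2. Infected with HIV-1 LAV-Bru; compounds diluted in PBS. 50 μL supernatant aliquots were assayed for RT: 1 h, 37 °C, pH 7.8, Mg2+, poly(rA)-oligo(dT), [3H]dTTP, TCA-pyrophosphate stop, filter counting. % inhibition = 100 − 100 × (treated cpm / virus-control cpm).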

Test [3] has the same target. Put plainly: Compound ability to inhibit the production of HIV reverse transcriptase (RT) in culture supernatant of monocytic U937 on at 14 days at a concentration 5 uM. It is filed as functional. The method in brief:
(§3)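 HIV-1-infected monocytic U937 cultures were kept up to 14 days with compound. Supernatant RT activity was measured as for CEM-C113, as [³H] cpm/50 µL. % inhibition = 100 − 100 × (cpm of treated samples / cpm of control virus).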

Test [4] has the same target. Put plainly: Percent inhibition measured as the production of HIV reverse transcriptase (RT) in culture supernatant of monocytic U937 on at 7 days at a concentration 0.2 uM. It is filed as functional. The method in brief:
as §2

In a further test the test system is CCRF-CEM. Kind of test: Concentration that reduced by 50% the HIV induced CPE (cytopathic effect) on day 7. Type of test: functional. The following applies: Homo sapiens, 168 h, read-out: ED50 (the source's name). The method in brief:
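CEM-C113 cells (1×10^5 cells/mL) were infected with HIV-1 LAV-Bru or mock-infected, with compound dilutions in triplicate, for at least 7 days. Medium with or without drug was renewed every 3–4 days for longer runs. MTT absorbance was read at 540 nm. CD50 = 50% reduction of mock-infected absorbance; ED50 = dose giving 50% protection from CPE. Values are averages of at least two experiments.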
A general note: Cytopathic effects are the visible damage that an infection or toxin causes in cultured cells.

The target in test [5] is Human immunodeficiency virus type 1 reverse transcriptase (Human immunodeficiency virus 1) (UniProt Q72547). Kind of test: Compound ability to inhibit the production of HIV reverse transcriptase (RT) in culture supernatant of CEM-CL13 on at 7 days at a concentration 1 uM. Type of test: functional. The method in brief: as §1
Test [6] has the same target. Put plainly: Compound ability to inhibit the production of HIV reverse transcriptase (RT) in culture supernatant of monocytic U937 on at 7 days at a concentration 0.2 uM. Type of test: functional. Summed up:
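HIV-1 LAV-Bru-infected U937 cultures run in complete RPMI 1640 (5% FCS, polybrene 2 µg/mL) at 37 °C with compound in triplicate. Culture supernatant (50 µL) sampled from day 7 for RT microassay: poly(rA)-oligo(dT), (methyl-3H)dTTP, Mg2+, pH 7.8, 1 h at 37 °C, TCA precipitation onto filters. Read as cpm/50 µL; % inhibition = 100 − 100 × treated/virus-control cpm.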

Test [7] shares this target. Kind of test: Compound ability to inhibit the production of HIV reverse transcriptase (RT) in preinfected PBL (peripheral blood lymphocytes) at 21 days at a concentration 5 uM. It is filed as functional. The method in brief: (§4)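 PBL were infected with HIV-1 for 1 h at 37 °C, washed twice, and resuspended in complete medium with 10% interleukin-2 and anti-human α-interferon (1000 units/mL). Cells were plated at 1×10^6 cells/well with or without compound. At each time point, 50 µL supernatant was taken for RT assay ([³H]dTTP incorporation, cpm).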

For test [8] the target is unchanged. The following applies: at 25 µM.
The target is the same in test [9]. Kind of test: Compound ability to inhibit the production of HIV reverse transcriptase (RT) in culture supernatant of monocytic U937 on at 7 days at a concentration 5 uM. Type of test: functional. Summed up: as §3
Test [10] shares this target. Kind of test: Compound ability to inhibit the production of HIV reverse transcriptase (RT) in culture supernatant of CEM-CL13 on at 26 days at a concentration 0.2 uM. It is filed as functional. Summed up:
as §1

Test [11] has the same target. Kind of test: Compound ability to inhibit the production of HIV reverse transcriptase (RT) in preinfected PBL (peripheral blood lymphocytes) at 21 days at a concentration 1 uM. It is filed as functional. The method in brief: as §4
The target is the same in test [12]. Put plainly: Compound ability to inhibit the production of HIV reverse transcriptase (RT) in culture supernatant of monocytic U937 on at 11 days at a concentration 0.2 uM. Type of test: functional. Summed up: as §3
Test [13] has the same target. Kind of test: Compounds were evaluated for anti-RT activity at 7 days of culture. Type of test: functional. Summed up:
(§5)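 HIV-1 (12 500 CCID50) was preincubated with compound at 25 µM final for 60 min at 37 °C, pelleted by ultracentrifugation and resuspended. RT was measured at once with poly(rA)-oligo(dT) and ³H-dTTP (1 h, 37 °C, cpm). Treated virus was then put on CEM-C113 cells for 60 min and replaced with compound-free medium. Supernatant RT was read at days 7 and 9.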

Test [14] shares this target. Kind of test: Percent inhibition measured as the production of HIV reverse transcriptase (RT) in culture supernatant of monocytic U937 on at 11 days at a concentration 0.2 uM. Type of test: functional. The method in brief:
as §3

For test [15] the target is unchanged. Kind of test: Compound ability to inhibit the production of HIV reverse transcriptase (RT) in preinfected PBL (peripheral blood lymphocytes) at 14 days at a concentration 5 uM. It is filed as functional. Summed up: as §4
Test [16] shares this target. Put plainly: Percent inhibition measured as the production of HIV reverse transcriptase (RT) in culture supernatant of monocytic U937 on at 11 days at a concentration 5 uM. It is filed as functional. The method in brief: as §2
For test [17] the target is unchanged. Put plainly: Percent inhibition evaluated for anti-RT activity at 7 days of culture. Type of test: functional. The arrangement: concentration or dose not given beside the values. To be noted: concentration not given here. Summed up: as §5
The target is the same in test [18]. Put plainly: Compound ability to inhibit the production of HIV reverse transcriptase (RT) in culture supernatant of CEM-CL13 on at 7 days at a concentration 5 uM. It is filed as functional. Summed up:
as §1

For test [19] the target is unchanged. Kind of test: Compounds were evaluated for anti-RT activity by MTT dose and %protection was reported at 9 days of culture. Type of test: functional. The method in brief: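 HIV-1 was preincubated with compound at 25 µM for 60 min at 37 °C, pelleted, and added to CEM-C113 cells (1×10^5 cells/mL) for 60 min at 37 °C. Medium was then replaced without compound. At days 7 and 9, viability was read by MTT assay on 100 µL of cell suspension.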

The target is the same in test [20]. Put plainly: Compounds were evaluated for anti-RT activity at 0 days of culture. Type of test: functional. Summed up:
as §5

Test [21] has the same target. Put plainly: Compound ability to inhibit the production of HIV reverse transcriptase (RT) in culture supernatant of monocytic U937 on at 14 days at a concentration 0.2 uM. It is filed as functional. Summed up: as §3

As to `Cc1cn([C@H]2C[C@H](N=[N+]=[N-])[C@@H](CO)O2)c(=O)[nH]c1=O` [ZIDOVUDINE], the Activity (c.p.m. 50ul-1) in test [1] worked out at 1500; in [3] it was 33000; in test [5], 100; in test [6], 23000; in [7], 542; in [9], 35000. In addition, the Activity (c.p.m. 50ul-1) in test [10] is 28000; in test [11] it was 44400; in test [12], 152000; in test [13], 5000; in [15] it was 302; in [18], 900. Also, the Activity (c.p.m. 50ul-1) in test [20] came out at 19000; in [21], 60000. In addition, the inhibition is 85% in test [2]; 91% in test [4]; 0% in test [8]; 0% in [14]; 18% in [16]; 92% in [17]. The EC50 with CCRF-CEM was found to be 120 nM. In [19], this compound gave a Protection of 76%.

By inhibition is commonly meant the change of the read-out against control, counted positive when it falls.
